Several values for one entry are separate records, joined by “and”; a condition that tells them apart may be missing. Equal values may be shown once.
Assays:
[1] = test system: MCF7; experiment: Toxicity was determined against of MCF-7 cells at a dose of 10 ug/mL; assay type: cell-based; conditions: human
How it was run: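 Drug-sensitive MCF-7 cells exposed to 10 μg/mL compound for 48 h, in triplicate, with 1% ethanol solvent controls. Percentage of cells killed = percentage decrease in sulforhodamine B binding (570 nm) relative to control cultures.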

[2] = target: T1, ATP-dependent translocase ABCB1 (Homo sapiens, UniProt P08183); experiment: Pgp antagonism was determined percentage of NCI/ADR cells surviving in the absence of vinblastine/percentage of NCI/ADR cells surviving in the presence of vinblastine; assay type: functional, cell-based
How it was run: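 Modulator at 10 μg/mL tested with or without 50 nM vinblastine for 48 h, in triplicate. Survival read by sulforhodamine B at 570 nm against ethanol (1%) controls. Score = % survival without vinblastine / % survival with vinblastine.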

[3] = target: Multidrug resistance-associated protein 1 (Homo sapiens, UniProt P33527); experiment: MRP1 antagonism was determined percentage of MCF-7/VP cells surviving in the absence of vincristine/percentage of MCF-7/VP cells surviving in the presence of vincristine; assay type: functional
How it was run: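 MCF-7/VP cells in RPMI 1640 with 10% FBS. Modulator at 10 μg/mL tested with or without 1 nM vincristine for 48 h, in triplicate. Sulforhodamine B read-out at 570 nm. Score = % survival without vincristine / % survival with vincristine; a score above 1.0 indicates chemosensitization.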

[4] = Ratio of the Pgp to that of MRP1 was determined; assay type: functional
[5] = Compound was evaluated for broad range of antagonistic activity against multi drug resistance-related protein (MRP) value expressed as IC20; assay type: functional; design: unit not given here
[6] = target: T1, ATP-dependent translocase ABCB1; experiment: Compound was evaluated for broad range of antagonistic activity against P-glycoprotein (Pgp) value expressed as IC20; assay type: functional
[7] = test system: MCF-7 (Homo sapiens); experiment: Toxicity against MCF-7 cells
[8] = test system: Mus musculus; experiment: In vivo tumor growth inhibition in mice when […] at a day 1; assay type: functional
How it was run: (§1)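 Balb/c female mice, 6–8 weeks old, with 10^6 JC murine mammary adenocarcinoma cells injected subcutaneously in the right hind quarter. Treatment began once tumors were palpable (day 1), five mice per group. Dosing on days 1, 5 and 9: 100 mg/kg i.p. PGP-4008·HCl with or without 5 mg/kg doxorubicin. Caliper volumes calculated as (L×W²)/2 through day 15; unpaired t-test with Welch correction.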

[9] = test system: Mus musculus; experiment: In vivo tumor growth inhibition in mice when […] at a day 15; assay type: functional; how it was run: as §1
[10] = test system: Mus musculus; experiment: In vivo tumor growth inhibition in mice when administered […] at a day 9; assay type: functional; how it was run: as §1
[11] = test system: Mus musculus; experiment: In vivo tumor growth inhibition in mice when administered […] at a day 12; assay type: functional; how it was run: as §1
[12] = test system: Mus musculus; experiment: In vivo tumor growth inhibition in mice when administered subcutaneously at a day 5; assay type: functional; conditions: in the assay text read “intraperitoneally” for “subcutaneously”; how it was run: as §1

Multidrug resistance-associated protein 1, sequence (P33527 whole entry): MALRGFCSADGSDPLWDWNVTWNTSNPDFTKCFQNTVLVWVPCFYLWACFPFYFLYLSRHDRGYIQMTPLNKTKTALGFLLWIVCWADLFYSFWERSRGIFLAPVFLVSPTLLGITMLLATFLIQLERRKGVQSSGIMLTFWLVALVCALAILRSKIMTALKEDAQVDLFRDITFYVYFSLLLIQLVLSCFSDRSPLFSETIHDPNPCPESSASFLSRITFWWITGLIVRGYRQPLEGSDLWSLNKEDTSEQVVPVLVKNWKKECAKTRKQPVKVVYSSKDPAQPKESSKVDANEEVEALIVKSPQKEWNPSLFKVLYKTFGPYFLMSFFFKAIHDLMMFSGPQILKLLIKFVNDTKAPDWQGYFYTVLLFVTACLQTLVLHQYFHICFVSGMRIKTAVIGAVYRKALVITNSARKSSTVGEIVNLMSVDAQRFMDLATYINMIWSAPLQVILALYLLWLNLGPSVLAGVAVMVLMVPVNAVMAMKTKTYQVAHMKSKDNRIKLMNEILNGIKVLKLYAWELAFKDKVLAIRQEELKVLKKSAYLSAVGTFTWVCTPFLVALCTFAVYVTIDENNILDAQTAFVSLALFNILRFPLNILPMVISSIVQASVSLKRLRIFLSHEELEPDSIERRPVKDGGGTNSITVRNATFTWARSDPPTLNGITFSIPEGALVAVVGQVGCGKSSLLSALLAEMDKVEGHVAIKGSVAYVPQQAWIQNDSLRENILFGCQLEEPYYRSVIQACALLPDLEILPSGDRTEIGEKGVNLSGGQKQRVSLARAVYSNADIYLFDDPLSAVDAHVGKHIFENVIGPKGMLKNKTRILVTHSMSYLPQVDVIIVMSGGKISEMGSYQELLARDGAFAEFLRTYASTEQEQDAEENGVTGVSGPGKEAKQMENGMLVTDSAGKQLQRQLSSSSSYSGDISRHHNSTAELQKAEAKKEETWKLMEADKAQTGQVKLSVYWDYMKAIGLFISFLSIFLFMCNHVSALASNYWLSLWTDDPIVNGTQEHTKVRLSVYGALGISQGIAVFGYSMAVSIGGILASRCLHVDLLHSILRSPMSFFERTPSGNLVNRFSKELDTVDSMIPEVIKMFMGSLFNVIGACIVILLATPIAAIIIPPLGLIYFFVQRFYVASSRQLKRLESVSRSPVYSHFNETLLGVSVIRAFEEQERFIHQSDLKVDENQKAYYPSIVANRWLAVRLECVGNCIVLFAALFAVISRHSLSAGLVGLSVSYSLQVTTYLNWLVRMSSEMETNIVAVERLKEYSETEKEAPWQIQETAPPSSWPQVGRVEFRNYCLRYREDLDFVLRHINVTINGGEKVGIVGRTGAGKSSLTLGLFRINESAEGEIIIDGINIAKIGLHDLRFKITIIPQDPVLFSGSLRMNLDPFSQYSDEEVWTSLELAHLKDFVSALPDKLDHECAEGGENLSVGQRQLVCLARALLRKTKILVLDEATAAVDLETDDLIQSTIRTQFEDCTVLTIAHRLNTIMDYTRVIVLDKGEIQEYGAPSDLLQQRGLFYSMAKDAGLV
T1 sequence (P08183 whole entry): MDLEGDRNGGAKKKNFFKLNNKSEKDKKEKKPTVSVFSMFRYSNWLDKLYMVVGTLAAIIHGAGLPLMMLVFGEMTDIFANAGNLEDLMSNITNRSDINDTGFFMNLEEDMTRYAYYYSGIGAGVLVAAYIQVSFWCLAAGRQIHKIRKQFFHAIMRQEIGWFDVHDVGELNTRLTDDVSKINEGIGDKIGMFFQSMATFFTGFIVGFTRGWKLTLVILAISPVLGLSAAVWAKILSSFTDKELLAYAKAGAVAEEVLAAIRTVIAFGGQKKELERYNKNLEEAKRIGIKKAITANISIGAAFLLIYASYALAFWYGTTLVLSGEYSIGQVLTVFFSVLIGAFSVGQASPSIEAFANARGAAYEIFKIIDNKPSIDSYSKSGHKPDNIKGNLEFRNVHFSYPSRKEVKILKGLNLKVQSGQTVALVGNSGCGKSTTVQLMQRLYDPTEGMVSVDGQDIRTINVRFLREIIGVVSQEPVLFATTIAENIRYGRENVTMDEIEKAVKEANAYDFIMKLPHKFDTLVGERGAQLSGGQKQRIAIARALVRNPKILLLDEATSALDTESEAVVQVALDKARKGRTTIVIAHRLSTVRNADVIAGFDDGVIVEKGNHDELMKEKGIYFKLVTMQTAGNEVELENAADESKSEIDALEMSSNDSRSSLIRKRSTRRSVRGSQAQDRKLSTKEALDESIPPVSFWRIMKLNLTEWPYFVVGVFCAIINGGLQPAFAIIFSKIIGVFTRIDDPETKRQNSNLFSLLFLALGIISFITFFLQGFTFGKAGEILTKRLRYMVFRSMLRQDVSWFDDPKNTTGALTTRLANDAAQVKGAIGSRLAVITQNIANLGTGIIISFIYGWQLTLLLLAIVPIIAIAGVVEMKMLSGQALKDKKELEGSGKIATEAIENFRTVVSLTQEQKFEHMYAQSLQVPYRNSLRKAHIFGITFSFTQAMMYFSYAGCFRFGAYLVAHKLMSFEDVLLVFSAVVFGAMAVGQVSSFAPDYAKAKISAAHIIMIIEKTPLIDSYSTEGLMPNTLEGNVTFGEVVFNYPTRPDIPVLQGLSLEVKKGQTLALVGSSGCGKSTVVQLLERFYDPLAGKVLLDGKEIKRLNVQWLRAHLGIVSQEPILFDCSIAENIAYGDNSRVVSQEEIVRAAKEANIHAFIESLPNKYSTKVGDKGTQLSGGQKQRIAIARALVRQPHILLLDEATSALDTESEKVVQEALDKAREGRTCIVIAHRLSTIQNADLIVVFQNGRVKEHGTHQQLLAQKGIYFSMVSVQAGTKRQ

| SMILES | Toxicity [1] | Ratio [2] | Ratio [3] | Ratio [4] | other results |
| --- | --- | --- | --- | --- | --- |
| Cc1ccc2nc3c(c(N)c2c1)CCN3Cc1ccccc1 | 81% | 1.5 | 1.2 | 1.3 |  |
| CN1CCc2c1nc1ccccc1c2NC(=O)C12CC3CC(CC(C3)C1)C2 | 29% | 4.7 | 0.9 | 5.2 |  |
| Nc1c2c(nc3ccccc13)N(Cc1ccccc1)CC2 | 47% | 3.1 | 1 | 3.1 | Activity [5]: 1; Activity [6]: 1; Toxicity [7]: 6.2 µM |
| Nc1c2c(nc3cc(Br)ccc13)N(Cc1ccccc1)CC2 | 94% | 1.7 | 1.3 | 1.3 |  |
| CC(C)NCC(=O)Nc1c2c(nc3ccccc13)N(C)CC2 | 39% | 1.8 | 1.4 | 1.3 |  |
| Fc1ccc(CNc2c3c(nc4ccccc24)N(Cc2ccccc2)CC3)cc1 |  |  |  |  | Activity [5]: 0.7; Activity [6]: 1.3; Toxicity [7]: > 65 µM |
| Nc1c2c(nc3ccccc13)N(c1ccccc1)CC2 | 52% | 2.7 | 1.1 | 2.5 |  |
| Cc1ccc2c(N)c3c(nc2c1)N(Cc1ccccc1)CC3 | 77% and 98% | 1.6 and 0.7 | 1.7 and 1 | 0.9 and 0.7 |  |
| Fc1cccc(CNc2c3c(nc4ccccc24)N(Cc2ccccc2)CC3)c1 |  |  |  |  | Activity [5]: 0.7; Activity [6]: 1.2; Toxicity [7]: > 65 µM |
| CN1CCc2c1nc1ccccc1c2NC(=O)CNC(C)(C)C | 28% | 3.2 | 1.2 | 2.7 |  |
| Nc1c2c(nc3cc(Br)ccc13)N(C1CCCCC1)CC2 | 99% | 1 | 1 | 1 |  |
| O=C(Nc1c2c(nc3ccccc13)N(Cc1ccccc1)CC2)c1c(F)cccc1C(F)(F)F |  |  |  |  | Activity [5]: 0.9; Activity [6]: 2.5; Toxicity [7]: 13 µM |
| Nc1c2c(nc3ccccc13)N(C1CCCCC1)CC2 | 97% | 0.8 | 0.6 | 1.3 |  |
| O=C(Nc1c2c(nc3ccccc13)N(Cc1ccccc1)CC2)c1ccc(F)c(C(F)(F)F)c1 |  |  |  |  | Activity [5]: 0.9; Activity [6]: 4.9; Toxicity [7]: 19 µM |
| CCN(CC)CC(=O)Nc1c2c(nc3ccccc13)N(C)CC2 | 30% | 6 | 1.2 | 5 |  |
| O=C(CN1CCCCC1)Nc1c2c(nc3ccccc13)N(Cc1ccccc1)CC2 | 0% | 18 | 1.1 | 16 | Activity [5]: 1; Activity [6]: 9; Toxicity [7]: 14 µM |
| CC(C)NCC(=O)Nc1c2c(nc3ccccc13)N(Cc1ccccc1)CC2 | 45% | 13 | 1 | 13 |  |
| Cc1cc(C)c2c(N)c3c(nc2c1)N(Cc1ccccc1)CC3 | 49% | 3.6 | 1.4 | 2.6 |  |
| CN1CCc2c1nc1ccccc1c2NC(=O)CCc1cc(C(C)(C)C)c(O)c(C(C)(C)C)c1 | 99% | 1 | 1 | 1 |  |

| SMILES | Toxicity [1] | Ratio [2] | Ratio [3] | Ratio [4] | other results |
| --- | --- | --- | --- | --- | --- |
| CCC(=O)Nc1c2c(nc3ccccc13)N(C)CC2 |  |  |  | 1.6 |  |
| CCCCN(CCCC)CC(=O)Nc1c2c(nc3ccccc13)N(C)CC2 | 50% | 4.2 | 1.3 | 3.2 |  |
| COc1cccc2c1C(=O)c1c(O)c3c(c(O)c1C2=O)C[C@@](O)(C(=O)CO)C[C@@H]3O[C@H]1C[C@H](N)[C@H](O)[C@H](C)O1.O=C(Cc1ccccc1)Nc1c2c(nc3ccccc13)N(Cc1ccccc1)CC2 |  |  |  |  | Tumor volume [8]: 390 mm**3; Tumor volume [9]: 670 mm**3; Tumor volume [10]: 520 mm**3; Tumor volume [11]: 560 mm**3; Tumor volume [12]: 470 mm**3 |
| CN1CCc2c1nc1ccccc1c2NC(=O)CN1CCCCC1 | 51% | 4.1 | 1.2 | 3.4 |  |
| CN1CCc2c1nc1ccccc1c2/N=C(/c1ccccc1)N1CCCCC1 | 58% | 2.4 | 1 | 2.4 |  |
| COc1cccc2c1C(=O)c1c(O)c3c(c(O)c1C2=O)C[C@@](O)(C(=O)CO)C[C@@H]3O[C@H]1C[C@H](N)[C@H](O)[C@H](C)O1 [DOXORUBICIN] |  |  |  |  | Tumor volume [8]: 430 mm**3; Tumor volume [9]: 1680 mm**3; Tumor volume [10]: 860 mm**3; Tumor volume [11]: 1210 mm**3; Tumor volume [12]: 520 mm**3 |
| O=C(Nc1c2c(nc3ccccc13)N(Cc1ccccc1)CC2)c1c(F)ccc(F)c1F |  |  |  |  | Activity [5]: 1; Activity [6]: 3.1; Toxicity [7]: > 58 µM |
| CC(C)(C)NCC(=O)Nc1c2c(nc3ccccc13)N(Cc1ccccc1)CC2 | 29% | 12 | 0.9 | 13 |  |
| CN1CCN(CC(=O)Nc2c3c(nc4ccccc24)N(Cc2ccccc2)CC3)CC1 | 21% | 7.5 | 1.1 | 6.8 |  |
| CC(C)(C)c1cc(CCC(=O)Nc2c3c(nc4ccccc24)N(Cc2ccccc2)CC3)cc(C(C)(C)C)c1O | 50% | 13.2 | 1.2 | 11 |  |
| O=C(Nc1c2c(nc3ccccc13)N(Cc1cccc(Cl)c1)CC2)C12CC3CC(CC(C3)C1)C2 | 33% | 1.2 | 1.2 | 1 |  |
| COc1cc(CNc2c3c(nc4ccccc24)N(Cc2ccccc2)CC3)cc(OC)c1 |  |  |  |  | Activity [5]: 0.9; Activity [6]: 1.4; Toxicity [7]: 47 µM |
| CN1CCc2c1nc1cc(Br)ccc1c2N | 94% | 1.3 | 1.6 | 0.8 |  |
| CCCCN1CCc2c1nc1cc(Br)ccc1c2N | 98% | 1.1 | 1 | 1.1 |  |
| CCOC(=O)CNc1c2c(nc3ccccc13)N(Cc1ccccc1)CC2 |  |  |  |  | Activity [5]: 0.9; Activity [6]: 0.9; Toxicity [7]: 33 µM |
| CN1CCc2c1nc1ccccc1c2NC(=O)CNCCc1ccc(O)cc1 | 21% | 1.7 | 1.4 | 1.2 |  |
| CN1CCc2c1nc1ccccc1c2NC(=O)Cc1ccccc1 |  |  |  | 5.6 |  |
| CCN(CC)CC(=O)Nc1c2c(nc3ccccc13)N(Cc1ccccc1)CC2 | 14% | 15 | 1 | 15 |  |
